Laboratory results from ChEMBL document CHEMBL4387745, “Development of bivalent compounds as potential neuroprotectants for Alzheimer's disease” (Bioorg Med Chem Lett, 2019).
Activity calls are given as the source filed them. The calls are words filed in the database; no cut-off is given here.

Experiments:
[1] = Neuroprotective activity against tetracycline removal-induced cytotoxicity in human MC65 cells assessed as increase in cell viability incubated for 72 hrs by MTT assay; assay type: functional, cell-based; conditions: MC65, 72 h
In short: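 MC65 cells (C99 expression under tetracycline suppression; cytotoxicity induced by TC removal) treated across a concentration range for 72 h under −TC, with +TC cultures as 100% viability reference. Viability read by MTT. EC50 reported as mean ± SEM of three independent experiments.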

Homo sapiens [2] = species: Homo sapiens; assay: Neuroprotective activity against tetracycline removal-induced oxidative stress in human MC65 cells assessed as reduction in accumulation of intracellular ROS at 1 uM incubated for 48 hrs by DCFH-DA staining-based fluorescence analysis relative to control; assay type: functional, cell-based
In short: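 MC65 cells without TC given compound (1 μM) for 48 h, then incubated with DCFH-DA (25 μM) for 1 h. ROS given as percentage of fluorescence intensity relative to +TC control; error bars SEM, Student t-test versus −TC control.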

[3] = Metal chelating activity assessed as compound-Zn2+ complex formation at 50 uM after 10 mins by UV-vis spectroscopy
In short: (§1)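 Compound at 50 μM mixed with CuSO₄, FeCl₂ or ZnCl₂ (60 μM) at room temperature for 10 min; UV-vis spectrum then recorded from 300 to 550 nm.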

[4] = Metal chelating activity assessed as compound-Cu2+ complex formation at 50 uM after 10 mins by UV-vis spectroscopy; in short: as §1
[5] = Metal chelating activity assessed as compound-Fe2+ complex formation at 50 uM after 10 mins by UV-vis spectroscopy; in short: as §1
Homo sapiens [6] = species: Homo sapiens; assay: Neuroprotective activity against tetracycline removal-induced mitochondrial oxidative stress in human MC65 cells assessed as reduction in accumulation of mitoROS at 0.1 to 1 uM incubated for 48 hrs by MitoSOX red dye-based flow cytometric analysis relative to control; assay type: functional, cell-based
In short: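 After TC removal, MC65 cells were exposed to compound at 1, 0.3 or 0.1 μM for 48 h, then loaded with MitoSOX (2.5 μM) for 30 min. Mitochondrial ROS expressed as percent fluorescence intensity versus +TC control; error bars SEM, Student t-test versus −TC control.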

Row | Activity [3] | Activity [4] | Activity [5] | Structure (SMILES) | EC50 [1] [nM] | Activity (Homo sapiens [2]) | Activity (Homo sapiens [6])
1 |  |  |  | COc1cc(/C=C/C(=O)C(Cc2cn(CCNC(=O)CCC(=O)NCCCN3CCN(CCCNC(=O)CCN4CCN(CCCO[C@H]5CC[C@@]6(C)C(=CC[C@H]7[C@@H]8CC[C@H]([C@H](C)CCCC(C)C)[C@@]8(C)CC[C@@H]76)C5)CC4)CC3)nn2)C(=O)/C=C/c2ccc(O)c(OC)c2)ccc1O | 132 | Active | 
2 |  |  |  | COc1cc(/C=C/C(=O)C(Cc2cn(CCCCC(=O)NCCCN3CCN(CCCNC(=O)CO[C@H]4CC[C@@]5(C)C(=CC[C@H]6[C@@H]7CC[C@H]([C@H](C)CCCC(C)C)[C@@]7(C)CC[C@@H]65)C4)CC3)nn2)C(=O)/C=C/c2ccc(O)c(OC)c2)ccc1O | 107 | Active | 
3 |  |  |  | COc1cc(/C=C/C(=O)C(Cc2cn(CCNC(=O)CCC(=O)NCCCN3CCN(CCCNC(=O)CO[C@H]4CC[C@@]5(C)C(=CC[C@H]6[C@@H]7CC[C@H]([C@H](C)CCCC(C)C)[C@@]7(C)CC[C@@H]65)C4)CC3)nn2)C(=O)/C=C/c2ccc(O)c(OC)c2)ccc1O | 74.1 | Active | 
4 |  |  |  | COc1cc(/C=C/C(=O)C(Cc2cn(CCCCC(=O)NCCCN3CCN(CCCNC(=O)CCC(=O)NCCCN4CCN(CCCNC(=O)CO[C@H]5CC[C@@]6(C)C(=CC[C@H]7[C@@H]8CC[C@H]([C@H](C)CCCC(C)C)[C@@]8(C)CC[C@@H]76)C5)CC4)CC3)nn2)C(=O)/C=C/c2ccc(O)c(OC)c2)ccc1O | 105 | Active | 
5 | inactive | Active | Active | COc1cc(/C=C/C(=O)C(Cc2cn(CCC(=O)NCCCN3CCN(CCCNC(=O)CCN4CCN(CCCO[C@H]5CC[C@@]6(C)C(=CC[C@H]7[C@@H]8CC[C@H]([C@H](C)CCCC(C)C)[C@@]8(C)CC[C@@H]76)C5)CC4)CC3)nn2)C(=O)/C=C/c2ccc(O)c(OC)c2)ccc1O | 136 | Active | 
6 |  |  |  | COc1cc(/C=C/C(=O)C(Cc2cn(CCC(=O)NCCCN3CCN(CCCNC(=O)CCC(=O)NCCCN4CCN(CCCNC(=O)CO[C@H]5CC[C@@]6(C)C(=CC[C@H]7[C@@H]8CC[C@H]([C@H](C)CCCC(C)C)[C@@]8(C)CC[C@@H]76)C5)CC4)CC3)nn2)C(=O)/C=C/c2ccc(O)c(OC)c2)ccc1O | 103 | Active | 
7 |  |  |  | COc1cc(/C=C/C(=O)C(Cc2cn(CCCCNC(=O)CCC(=O)NCCCN3CCN(CCCNC(=O)CO[C@H]4CC[C@@]5(C)C(=CC[C@H]6[C@@H]7CC[C@H]([C@H](C)CCCC(C)C)[C@@]7(C)CC[C@@H]65)C4)CC3)nn2)C(=O)/C=C/c2ccc(O)c(OC)c2)ccc1O | 140 | Active | 
8 |  |  |  | COc1cc(/C=C/C(=O)C(Cc2cn(CCCCNC(=O)CCC(=O)NCCCN3CCN(CCCNC(=O)CCN4CCN(CCCO[C@H]5CC[C@@]6(C)C(=CC[C@H]7[C@@H]8CC[C@H]([C@H](C)CCCC(C)C)[C@@]8(C)CC[C@@H]76)C5)CC4)CC3)nn2)C(=O)/C=C/c2ccc(O)c(OC)c2)ccc1O | 359 | Active | 
9 | inactive | Active | Active | COc1cc(/C=C/C(=O)C(Cc2cn(CCC(=O)NCCCN3CCN(CCCNC(=O)CO[C@H]4CC[C@@]5(C)C(=CC[C@H]6[C@@H]7CC[C@H]([C@H](C)CCCC(C)C)[C@@]7(C)CC[C@@H]65)C4)CC3)nn2)C(=O)/C=C/c2ccc(O)c(OC)c2)ccc1O | 81.9 | Active | Dose-dependent effect
10 |  |  |  | COc1cc(/C=C/C(=O)C(Cc2cn(CCCCC(=O)NCCCN3CCN(CCCNC(=O)CCN4CCN(CCCO[C@H]5CC[C@@]6(C)C(=CC[C@H]7[C@@H]8CC[C@H]([C@H](C)CCCC(C)C)[C@@]8(C)CC[C@@H]76)C5)CC4)CC3)nn2)C(=O)/C=C/c2ccc(O)c(OC)c2)ccc1O | 238 | Active | 
